Screening results deposited in PubChem BioAssay by The Scripps Research Institute Molecular Screening Center.
M1 ag = activates human CHRM1 receptor | CHO-K1 hM1, Fluo-8 calcium fluorescence, agonist mode; 0% DMSO, 100% acetylcholine EC100 | activation, % at 3 µM | actives 0.33% (n = 360,000) | AID 588814;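 active = activation above the run's mean compound activation plus 3 SD, cut at about 16% in these data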;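 note: peak over basal fluorescence ratio within a 140 s kinetic read after compound addition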
TAAR1 antag = human TAAR1 antagonism | CHO RD-HGA16 TAAR1, Fluo-8 calcium fluorescence, antagonist | actives 1.5% (n = 360,000) | AID 624466 | inhibition, % at 3 µM;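 active = inhibition above a per-plate cutoff, the mean inhibition of test compounds on that plate plus 3 SD, cut at about 49% in these data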;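 note: 0% = DMSO plus EC80 beta-PEA response and 100% = DMSO alone without agonist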
Target sequence (Q96RJ0 whole entry, looked up): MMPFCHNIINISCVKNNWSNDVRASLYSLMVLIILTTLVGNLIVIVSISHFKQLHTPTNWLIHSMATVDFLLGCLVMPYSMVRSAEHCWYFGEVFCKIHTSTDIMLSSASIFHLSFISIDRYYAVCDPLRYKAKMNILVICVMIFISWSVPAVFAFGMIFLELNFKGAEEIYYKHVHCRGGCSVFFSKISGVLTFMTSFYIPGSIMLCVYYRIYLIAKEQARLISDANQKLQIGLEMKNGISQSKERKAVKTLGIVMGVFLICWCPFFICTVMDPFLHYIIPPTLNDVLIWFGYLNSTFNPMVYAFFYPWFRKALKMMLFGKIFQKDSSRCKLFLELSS
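Test system: RD-HGA16 CHO cells with stable hTAAR1 and Gα16 / Probe or stimulus: EC80 β-phenethylamine stimulus / Times: seeding 17-24 h prior, 75-min 37 °C, 30-min RT dye loading / Detection: Fluo-8 calcium-sensitive fluorescence / Read-out basis: % inhibition scaled between DMSO and EC80 PEA controls / Repeats: singlicate, one well per test compound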
M1 antag = human CHRM1 antagonism; P11229; CHO-K1 hM1, Fluo-8 calcium fluorescence, ACh EC80 antagonist; inhibition, % at 3 µM; actives 1.3% (n = 360,000); AID 588852;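 active = percent inhibition above its own plate's cutoff, namely the mean of that plate's compound wells plus 3 SD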;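 note: peak over basal fluorescence ratio during 140 s after agonist addition; 0% = ACh EC80 plus DMSO and 100% = DMSO alone without agonist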
M1 PAM = potentiates human M1 receptor response to acetylcholine. P11229. CHO-K1 hM1, Fluo-8 calcium fluorescence, ACh EC20; 0% = ACh EC20, 100% = maximal ACh. activation, % at 3 µM. actives 0.088% (n = 360,000); in the data active = activation above about 19%, passing the limit was not always enough
m5-HT2A agonist = agonists of mouse serotonin 5-HT2A receptor (HTR2A); activation, % at 7.6 µM; P35363; CHO-K1 mHTR2A beta-arrestin complementation, luminescence; percent of 30 µM serotonin response; actives 0.66% (n = 360,000);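 active = activation above a run cutoff, the mean activation of all tested compounds plus 3 SD, cut at about 14% in these data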;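 note: 0% = plate median of compound wells and 100% = 30 µM serotonin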
TAAR1 agonist = human TAAR1 agonism | CHO RD-HGA16 TAAR1, Fluo-8 calcium fluorescence; vehicle wells 0%, saturating PEA agonist 100% | activation, % at 3 µM | actives 0.99% (n = 360,000) | Q96RJ0;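 active = activation above the mean activation of all test compounds in the run plus 3 SD, cut at about 38% in these data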
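Assay system: CHO-derived RD-HGA16 cells with stable Gα16 and human TAAR1; timing: 17-24 h seeding, 75 min 37 °C dye, 30 min RT; read-out: % activation from peak over basal fluorescence ratio, DMSO-to-PEA scaled; measured by: kinetic Fluo-8 calcium fluorescence; benchmarks: low control DMSO, high control PEA (EC100); doses: 3 µM single concentration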
An asterisk follows results filed as active; . = no result shown. This is a sample that favours compounds with a hit; in the whole collection about 3.9% have one here.

SMILES	M1 ag	TAAR1 antag	M1 antag	M1 PAM	m5-HT2A agonist	TAAR1 agonist
CN(C)NC(=S)NC1CCS(=O)(=O)C1 (stereo not drawn)	0	8	-23	17	-4	1
Cc1c(NC(=O)Nc2ccc(Cl)c(Cl)c2)c(=O)n(-c2ccccc2)n1C	-3	7	40*	-2	-2	14
NS(=O)(=O)c1cnccc1NCCc1ccccc1	-2	-1	-10	12	2	5
CCOC(=O)CSc1nc2sc3c(c2c(=O)n1C1CCCCC1)CCN(C)C3	-7	20	24*	-25	1	1
Cc1nc2c(o1)CCc1ccccc1C2N1CCN(C)CC1 (stereo not drawn)	-7	-17	99*	-31	-7	1
O=C1COc2ccc(S(=O)(=O)NCCc3ccccc3)cc2N1	6	1	-12	24	0	1
COc1ccccc1N1CCN(S(=O)(=O)CCNC(=O)C23CC4CC(CC(C4)C2)C3)CC1	4	58*	28	-14	-6	16
O=C(CCc1c[nH]c2ccccc12)N1CCN(S(=O)(=O)c2ccc(F)cc2)CC1	-1	9	-12	4	6	7
C[C@@H](NC(=O)Cn1cnc2c(NCc3ccccc3)ncnc21)c1cccc2ccccc12	48*	-4	-10	9	-1	3
CCN(CC)CCCOC(=O)C(c1ccccc1)c1ccccc1	-14	1	101*	-34	-4	2
COc1ccc(-c2cc(C(=O)OCc3ccccn3)c3ccccc3n2)cc1	-3	24	-10	6	1	1
O=C(c1ccc(OC2CCN(CCc3ccccc3)CC2)cc1)N1CCCCC1CCCO (stereo not drawn)	-7	-38	30*	-8	-15	6
Cc1cc(C(=O)N[C@@H](c2ccccc2)[C@]2(C)C[C@H]2[C@@H](C)C(=O)Nc2ccc3ccccc3c2)no1	-9	24	-5	2	-13	7
O=C(COc1ccc(-c2ccccc2)cc1)NNC(=O)NC1CCCCC1	-14	1	33*	-31	2	2
COc1cc(/C=C2\SC(=Nc3ccccc3)NC2=O)cc(Cl)c1O	79*	62*	50*	-25	-11	75*
CCOC(=O)c1c(S(=O)(=O)NCCc2ccccc2)c(C)n(C)c1C	-5	-18	3	-1	9	39*
O=C(COc1ccccc1)Nc1cccc2c1CCCC2	-3	10	-5	6	-3	9
CC(C)CN(C(=O)COC(=O)Cc1c[nH]c2ccccc12)c1c(N)n(Cc2ccccc2)c(=O)[nH]c1=O	5	-3	-12	15	-1	0
Cc1c(Cl)c(C(=O)N2CCCC2)nn1C	-2	-4	-5	-3	2	0
COc1ccc(NC(=O)c2sccc2-n2cccc2)cc1	-7	-23	-3	6	5	-1
CCOc1ccc(NC(=O)CSc2nccn(-c3ccc4c(c3)OCCO4)c2=O)cc1	-4	-16	0	0	-2	-2
CCN(CC)CCNC(=O)c1ccc(NC(=O)Cc2ccccc2F)cc1	-15	0	4	-9	-4	3
CC(C)CNc1ncnc2c1ncn2[C@H]1CN(Cc2ccc(-c3ccccc3)cc2)C[C@@H](CO)O1	3	8	28*	-9	2	7
O=C(CN1CCCCCC1)Nc1ccccc1Oc1ccccc1	-9	-32	41*	-26	-3	10
CCN1CCN(Cc2nc3cc(NC(=O)COc4ccc([N+](=O)[O-])cc4)ccc3n2C)CC1	-6	-27	61*	-16	-3	0
SMILES	M1 ag	TAAR1 antag	M1 antag	M1 PAM	m5-HT2A agonist	TAAR1 agonist
Cc1cccc(C)c1-n1nnnc1C(c1cc2ccccc2o1)N1CCN(C/C=C/c2ccccc2)CC1 (stereo not drawn)	-4	-3	56*	-25	-7	-1
CN(Cc1cccc2cnccc12)C(=O)c1cc(COc2ccc(F)cc2F)on1	-2	-22	15	-8	-6	4
CCC(C)(C)n1nnnc1C(c1cc2ccc(OC)cc2[nH]c1=O)N1CCc2ccccc2C1 (stereo not drawn)	-8	3	7	-3	-5	75*
CCC1(c2ccccc2)NC(=O)N(CC(=O)N(CC(=O)Nc2ccccc2C(F)(F)F)Cc2ccco2)C1=O (stereo not drawn)	18*	18	-17	4	12	44*
COc1ccc(NC(=O)Nc2ccc3c(c2)C(=O)N([C@H](C)CO)C[C@H](C)[C@@H](CN(C)S(=O)(=O)c2ccccc2)O3)cc1	-14	18	-2	-8	7	8
CCCC1(c2ccccc2)NC(=O)N(CC(=O)Nc2ccccc2C(F)(F)F)C1=O (stereo not drawn)	5	-12	2	11	0	12
C=CCc1cc(Cl)ccc1OCCOCCNC(C)CC (stereo not drawn)	-8	-11	38*	-24	-5	5
O=C(Nc1ccc(Oc2ccccc2)cc1)c1csc([C@H]2C[C@H](O)[C@@H](CO)O2)n1	3	68*	32*	-16	-5	13
COc1cccc(S(=O)(=O)Nc2ccc3c(c2)C(=O)N(C)C[C@H](OC)[C@H](C)CN[C@@H](C)CO3)c1	.	-18	.	.	-1	0
CCc1ccc(C(C)NC(=S)NCc2ccc(F)cc2)cc1 (stereo not drawn)	0	44	40*	-12	-3	40*
CN(CC(=O)N1CCN(c2ccccc2)CC1)C1CCCc2ccccc21 (stereo not drawn)	-10	-18	-3	8	-7	-2
CN1CCN(C2=C(Cl)C(=O)N(c3ccc(Cl)cc3)C2=O)CC1	-7	.	-7	7	16*	.
O=S(=O)(c1cccc2ccccc12)N1CCC2CC1c1cc(Cl)ccc12 (stereo not drawn)	-3	-15	-10	2	-6	3
CCOc1cc(CNC2CCCC2)cc(Cl)c1OCc1ccccc1	0	19	1	-2	14	58*
COC(=O)c1cc2occc2n1Cc1nc(-c2ccccc2F)oc1C	-6	0	53*	-24	-1	-3
CC1CCCN(CCOCCOc2ccc(Br)cc2Cl)C1 (stereo not drawn)	-12	-13	42*	-27	-7	10
CC(C1CC2CCC1C2)n1c(-c2ccco2)n[nH]c1=S (stereo not drawn)	-12	17	-2	5	-1	5
CCN=C1NC(c2ccc(F)cc2)C(C(=O)OC)=C(C)N1Cc1ccc(C(F)(F)F)cc1 (stereo not drawn)	.	45	.	.	.	28
